Experimental data from ChEMBL document CHEMBL1131524, “Azapeptides as inhibitors and active site titrants for cysteine proteinases” (J Med Chem, 1998).

Tests used:
Papain (Carica papaya) [1] = target: T1, Papain (Carica papaya) (UniProt P00784); test: The apparent second-order rate constant for inactivation of papain enzyme. Apparent rate constant was determined from repeats of Kobs vs [I] using at least 5 values of [I].
T1 sequence (whole entry): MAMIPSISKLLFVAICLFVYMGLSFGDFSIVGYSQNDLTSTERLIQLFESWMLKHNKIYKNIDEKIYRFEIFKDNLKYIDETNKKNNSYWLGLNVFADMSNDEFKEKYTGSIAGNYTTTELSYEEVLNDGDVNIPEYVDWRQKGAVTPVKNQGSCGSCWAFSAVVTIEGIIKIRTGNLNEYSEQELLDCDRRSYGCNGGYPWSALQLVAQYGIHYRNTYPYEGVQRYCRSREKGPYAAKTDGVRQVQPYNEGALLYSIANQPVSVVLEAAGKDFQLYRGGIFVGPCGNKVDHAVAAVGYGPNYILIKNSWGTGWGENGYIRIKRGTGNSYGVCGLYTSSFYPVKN
In short: (§1)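 Papain purified from mercuripapain on Hg-Sepharose, then activated with L-cysteine for 15 min at room temperature in 50 mM K2HPO4, 1 mM EDTA, pH 6.3. Assays used 50 μM Cbz-Gly-ONp in buffer with 20% CH3CN, followed at 340 nm and corrected for spontaneous hydrolysis. Analysis was by Kitz–Wilson, with kobsd taken from slopes of semilog activity-versus-time plots.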

Cathepsin B (Bos taurus) [2] = target: Cathepsin B (Bos taurus) (UniProt P07688); test: The apparent second-order rate constant for inactivation of bovine cathepsin B enzyme. Apparent rate constant was determined from repeats of Kobs vs [I] using at least 5 values of [I].
In short: (§2)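 Bovine spleen cathepsin B was activated with 10 mM dithiothreitol, and its active concentration was set by E-64 titration. Assays ran in 25 mM sodium acetate, 1 mM EDTA, pH 5.3, with 20% CH3CN and 80 μM Cbz-Lys-ONp, monitored at 326 nm. Inactivation was analysed by Kitz–Wilson, with kobsd from semilog plots of activity versus time.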

Papain (Carica papaya) [3] = target: T1, Papain (Carica papaya); test: Specificity constant is determined from the ratio of the inactivation rate constants (Kcat/Km)of the papain
Cathepsin B (Bos taurus) [4] = target: Cathepsin B (Bos taurus) (UniProt P07688); test: Specificity constant is determined from the ratio of the inactivation rate constants (Kcat/Km)of the cathepsin B.
Papain (Carica papaya) [5] = target: T1, Papain (Carica papaya); test: Specificity constant is determined from the ratio of the inactivation rate constants (Kcat/Km)of the papaine.
Cathepsin B (Bos taurus) [6] = target: Cathepsin B (Bos taurus) (UniProt P07688); test: The apparent second-order rate constant for inactivation of bovine cathepsin B enzyme. Apparent rate constant was determined from repeats of Kobs vs [I] using at least 5 values of [I], where I=0.2 mM
In short: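 Bovine spleen cathepsin B, activated with 10 mM dithiothreitol, in 25 mM sodium acetate pH 5.3 with 1 mM EDTA and 20% CH3CN (v/v). Substrate 80 μM Cbz-Lys-ONp; hydrolysis followed at 326 nm (Δε 9060 M⁻¹ cm⁻¹). Enzyme concentration set by E-64 titration. Kitz–Wilson analysis: k_obsd from slopes of semilog plots of activity vs time.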

Papain (Carica papaya) [7] = target: T1, Papain (Carica papaya); test: The apparent second-order rate constant for inactivation of papain enzyme. Apparent rate constant was determined from repeats of Kobs vs [I] using at least 5 values of [I] where I=0.95 mM; in short: as §1
Cathepsin B (Bos taurus) [8] = target: Cathepsin B (Bos taurus) (UniProt P07688); test: The apparent second-order rate constant for inactivation of bovine cathepsin B enzyme. Apparent rate constant was determined from repeats of Kobs vs [I] using at least 5 values of [I], where I=0.95 mM; in short: as §2
Papain (Carica papaya) [9] = target: T1, Papain (Carica papaya); test: Specificity constant is determined from the ratio of the inactivation rate constants (Kcat/Km)of the papain.

Compound | k2/Ki (Papain (Carica papaya) [1]) [M⁻¹ s⁻¹] | k2/Ki (Cathepsin B (Bos taurus) [2]) [M⁻¹ s⁻¹] | k cat/Km (Cathepsin B (Bos taurus) [4]) [M⁻¹ s⁻¹] | other results
COC(=O)NNC(=O)[C@H](Cc1ccccc1)NC(C)=O | 19 | – | – | –
CCOC(=O)N(C)NC(=O)[C@H](Cc1ccccc1)NC(C)=O | 0.05 | – | – | –
COC(=O)N(C)NC(=O)[C@H](Cc1ccccc1)NC(C)=O | 0.05 | – | – | –
CC(=O)N[C@@H](Cc1ccccc1)C(=O)NNC(=O)Nc1ccc([N+](=O)[O-])cc1 | 1 | 0 | – | –
CC(=O)N[C@@H](Cc1ccccc1)C(=O)NNC(=O)Oc1ccc([N+](=O)[O-])cc1 | > 70000 | – | – | –
C[C@H](NC(=O)OCc1ccccc1)C(=O)Oc1ccc([N+](=O)[O-])cc1 | – | – | 450000 | k cat/Km (Papain (Carica papaya) [3]): 800000 M⁻¹ s⁻¹
O=C(N[C@@H](Cc1ccccc1)C(=O)Oc1ccc([N+](=O)[O-])cc1)OCc1ccccc1 | – | – | 80000 | k cat/Km (Papain (Carica papaya) [3]): 120000 M⁻¹ s⁻¹
CC(=O)N[C@@H](Cc1ccccc1)C(=O)NN(C)C(=O)Oc1ccccc1 | 110 | – | 18 | k cat/Km (Papain (Carica papaya) [5]): 110 M⁻¹ s⁻¹; k obs / 1 (Cathepsin B (Bos taurus) [6]): 18
CC(=O)N[C@@H](Cc1ccccc1)C(=O)N/N=C(/N)S | 0.03 | – | – | –
CC(=O)N[C@@H](Cc1ccccc1)C(=O)NNC(=O)OCC(C)C | 55 | – | – | –
CC(=O)N[C@@H](Cc1ccccc1)C(=O)NNC(N)=O | 4 | 0 | – | –
CC(=O)N[C@@H](Cc1ccccc1)C(=O)NNC(=O)OCCCl | 1150 | 54 | – | –
CCOC(=O)NNC(=O)[C@H](Cc1ccccc1)NC(C)=O | 47 | – | – | –
CC(=O)N[C@@H](Cc1ccccc1)C(=O)NNC(=O)OCCBr | 1250 | 90 | – | –
CC(=O)N[C@@H](Cc1ccccc1)C(=O)NNC(=O)OCC(Cl)(Cl)Cl | 11800 | 730 | 730 | k cat/Km (Papain (Carica papaya) [5]): 11800 M⁻¹ s⁻¹
CC(=O)N[C@@H](Cc1ccccc1)C(=O)NNC(=O)OCc1ccccc1 | 30500 | 310 | – | –
CC(=O)N[C@@H](Cc1ccccc1)C(=O)NN(Cc1ccccc1)C(=O)Oc1ccccc1 | – | – | – | kobs/[I] (Papain (Carica papaya) [7]): 0.3 M⁻¹ s⁻¹; kobs/[I] (Cathepsin B (Bos taurus) [8]): < 0.2 M⁻¹ s⁻¹
NCCCC[C@H](NC(=O)OCc1ccccc1)C(=O)Oc1ccc([N+](=O)[O-])cc1 | – | – | 776000 | k cat/Km (Papain (Carica papaya) [9]): 853000 M⁻¹ s⁻¹
CC(=O)N[C@@H](Cc1ccccc1)C(=O)NN(C)C(=O)OCC(Cl)(Cl)Cl | 12 | – | – | kobs/[I] (Cathepsin B (Bos taurus) [8]): 0.34 M⁻¹ s⁻¹
CC(=O)N[C@@H](Cc1ccccc1)C(=O)NNC(=O)Oc1ccccc1 | 67600 | 7730 | 7730 | k cat/Km (Papain (Carica papaya) [5]): 67600 M⁻¹ s⁻¹
